This is an account of results in article PMC3557458 (Journal of molecular biology, 2012).

“Also recorded” adds a separate entry of the source.

For experiment [1], the system named is Bim and Bad BH3 peptides. It is filed as binding, human. The conditions noted are these: FP competition, Bim-22 and Bad-22, Ki relative to Bcl-xL. The gist of the method: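 His6-tagged Bcl-xL variants (E. coli RP3098, Ni-NTA under native conditions) at 50 nM with 15 nM fluorescein-labelled peptide, which varied by variant, competed against serially diluted unlabelled peptide. Equilibrated ≥3 hr at ~25 °C; anisotropy read in duplicate. Ki values were fitted using direct-binding Kd values, then normalized to averaged parent-protein Ki.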

Experiment [2] deals with RX1, recombinant (human) (UniProt Q07817). The experiment can be described thus: fluorescence polarisation.
In experiment [3] the target is recombinant native Bcl-xL (human) (UniProt Q07817). The experiment can be described thus: fluorescence polarisation. (In general: In fluorescence polarisation assays a small probe gives low polarisation when free and higher when bound to something large.)
Experiment [4] has as its target recombinant native Bcl-xL (human, UniProt Q07817-1 1-209). As to the kind of experiment: fluorescence polarisation.
Experiment [5] addresses RX1 (Homo sapiens, UniProt Q07817, A142G/F105L/F146A/L130I/Q111G/Q125V/S122I/V126A/Y101H). It is filed as binding. The following applies: from Ki values of RX1 and Bcl-xL for Bim-22 and Bad-22.
The test system of experiment [6] is fluoresceinated Bim vs. Bad BH3. The experiment can be described thus: Fluorescence polarization direct binding of fluoresceinated Bim vs. Bad BH3. Further details: species or system human. The conditions noted are these: labeled peptide 5 nM, at least 1 hr, ~25 °C.

recombinant native Bcl-xL, sequence (Q07817 1-209): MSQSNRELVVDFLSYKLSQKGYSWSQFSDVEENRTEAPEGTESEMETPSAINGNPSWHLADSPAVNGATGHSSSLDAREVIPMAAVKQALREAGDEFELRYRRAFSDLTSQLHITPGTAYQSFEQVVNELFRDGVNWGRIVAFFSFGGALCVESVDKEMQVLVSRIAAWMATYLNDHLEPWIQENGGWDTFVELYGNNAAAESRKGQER

Take “A104M: Bcl-xL point mutant A104M (not in RX1)”: the “Bad vs. Bim binding preference of point mutation in the context of Bcl-xL” value (“Bad vs. Bim binding preference” for short) in experiment [1] was “confirmed to be specific”. Same read-out and setting: next, A142G: Bcl-xL point mutant A142G: “preferred binding Bad over Bim”. For Bad-22, Bad BH3 peptide of 22 residues, the Ki (in general, the dissociation constant of the complex between target and ligand, obtained from inhibition or displacement) was 33 nM in experiment [2] and 2 nM in experiment [3]. The corresponding values for Bim-22, Bim BH3 peptide of 22 residues are greater than 50000 nM and 3 nM.

Turning to F105L: Bcl-xL point mutant F105L, the “Bad vs. Bim binding preference” value in experiment [1] is “favored Bim binding over Bad”. The same measure, in the same setting: as for F146A: Bcl-xL point mutant F146A, the entry is “did not confer specificity”. Turning to L130I: Bcl-xL point mutant L130I, in experiment [1], the “Bad vs. Bim binding preference” value is recorded as “shown not to be”. The same measure, in the same setting: next, “S122I: Bcl-xL point mutant, Ser 122 to Ile”: “preferred binding Bad over Bim; also recorded: confirmed to be specific”. On the same count and under the same terms, next, V126A: Bcl-xL point mutant V126A: “preferred binding Bad over Bim”.

B1: PUMA BH3 peptide (peptide)
chain: EQWAREIGAQLRRMADDLNAQYERRRQE
As for B1, the Ki in experiment [4] is less than 0.1 nM.

B2: Bad-28, recombinant Bad BH3 28-mer peptide (peptide, UniProt Q92934 104-131, looked up)
peptide: LWAAQRYGRELRRMSDEFVDSFKKGLPR
Consider B2, for which the inhibitory constant (Ki) in experiment [4] is less than 0.1 nM.

B3: RX1: Re-designed Bcl-xL variant: Y101H, F105L, Q111G, S122I, Q125V, V126A, L130I, A142G, F146A (protein)
chain: MSQSNRELVVDFLSYKLSQKGYSWSQFSDVEENRTEAPEGTESEMETPSAINGNPSWHLADSPAVNGATGHSSSLDAREVIPMAAVKQALREAGDEFELRHRRALSDLTSGLHITPGTAYQIFEVAVNEIFRDGVNWGRIVGFFSAGGALCVESVDKEMQVLVSRIAAWMATYLNDHLEPWIQENGGWDTFVELYGNNAAAESRKGQER
modifications: left off: His6, end not stated, state not stated
Consider B3, for which, in experiment [5], the “specificity increase for Bad BH3 over Bim BH3 relative to native Bcl-xL” value is on record as ≥ 1,000 fold. In addition, in experiment [6], the “preference for binding Bad over Bim, direct binding” value is reported as “strong preference”.
